According to ChEMBL document CHEMBL4184255, “Formoxanthone C, isolated from Cratoxylum formosum ssp. pruniflorum, reverses anticancer drug resistance by inducing both apoptosis and autophagy in human A549 lung cancer cells” (Bioorg Med Chem Lett, 2018):
≈ marks a conversion by molar mass, not a printed value. Calls of active or inactive are those of the source. No cut-off for these calls is given here.

Legend:
Homo sapiens [1] = organism: Homo sapiens; experiment: Induction of cell death in multidrug resistant human A549RT-eto cells incubated for 72 hrs by MTT assay; type: functional
Summary of the method: (§1)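 Parental A549 and etoposide-resistant A549RT-eto cells exposed 72 h to two-fold serial dilutions, 25 to 1.56 µg/ml; viability by MTT; IC50 derived from dose-response; mean of triplicates with standard deviation.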

[2] = Cytotoxicity in multidrug resistant human A549RT-eto cells incubated for 72 hrs by MTT assay; type: functional, cell-based; summary of the method: as §1
A549 = experiment: Cytotoxicity in human A549 cells incubated for 72 hrs by MTT assay; type: functional, cell-based; details: A549, 72 h; summary of the method: as §1
Homo sapiens [3] = organism: Homo sapiens; experiment: Cytotoxicity in multidrug resistant human A549RT-eto cells assessed as reduction in cell survival at; type: functional, cell-based
Homo sapiens [4] = organism: Homo sapiens; experiment: Cytotoxicity in multidrug resistant human A549RT-eto cells assessed as reduction in cell survival at 20 ug/ml incubated for 12 hrs by MTT assay; type: functional, cell-based
Summary of the method: (§2)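 A549RT-eto cells held at fixed 20 µg/ml and sampled at several exposure times (0, 6, 12, 24 h); survival scored.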

Homo sapiens [5] = organism: Homo sapiens; experiment: Cytotoxicity in multidrug resistant human A549RT-eto cells assessed as reduction in cell survival at 20 ug/ml incubated for 24 hrs by MTT assay; type: functional, cell-based; summary of the method: as §2
Homo sapiens [6] = organism: Homo sapiens; experiment: Induction of apoptosis in multidrug resistant human A549RT-eto cells assessed as reduction in pro-caspse-8 protein expression at 10 to 20 ug/ml incubated for 12 hrs by Western blot method; type: functional
Summary of the method: (§3)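 A549RT-eto cells treated at 10 and 20 µg/ml, lysed at 12 h; lysates resolved on 12% SDS-PAGE; immunoblot for pro-caspase 8 and PARP cleavage.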

Homo sapiens [7] = organism: Homo sapiens; experiment: Induction of apoptosis in multidrug resistant human A549RT-eto cells assessed as increase in PARP cleavage at 10 to 20 ug/ml incubated for 12 hrs by Western blot method; type: functional; summary of the method: as §3
Homo sapiens [8] = organism: Homo sapiens; experiment: Induction of apoptosis in multidrug resistant human A549RT-eto cells assessed as reduction in pro-caspse-9 protein expression at 10 to 20 ug/ml incubated for 12 hrs by Western blot method; type: functional
Homo sapiens [9] = organism: Homo sapiens; experiment: Induction of autophagy in multidrug resistant human A549RT-eto cells assessed as increase in GFP-LC3-II puncta at 7.5 to 20 ug/ml incubated for 24 hrs by fluorescence microscopy; type: functional
Homo sapiens [10] = organism: Homo sapiens; experiment: Induction of autophagy in multidrug resistant human A549RT-eto cells assessed as increase in beclin-1 protein level at 20 ug/ml incubated for 24 hrs by immunoblot; type: functional
Homo sapiens [11] = organism: Homo sapiens; experiment: Induction of autophagy in multidrug resistant human A549RT-eto cells assessed as increase in LC3-I to LC3-II conversion at 20 ug/ml incubated for 24 hrs by immunoblot; type: functional
Homo sapiens [12] = organism: Homo sapiens; experiment: Induction of autophagy in multidrug resistant human A549RT-eto cells assessed as increase in LC3-I to LC3-II conversion at 20 ug/ml incubated for 24 hrs in presence of beclin-1 siRNA by immunoblot; type: functional
Summary of the method: (§4)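 A549RT-eto cells transfected with control or beclin-1 siRNA (100 nM), then given 0 or 20 µg/ml for 24 h; viability by light microscopy and MTT as percent relative viability, mean of three experiments; lysates on 12% SDS-PAGE immunoblotted for PARP cleavage, beclin-1 and LC3.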

Homo sapiens [13] = organism: Homo sapiens; experiment: Induction of cell death in multidrug resistant human A549RT-eto cells at 20 ug/ml incubated for 24 hrs in presence of beclin-1 siRNA by MTT assay; type: functional; summary of the method: as §4
Homo sapiens [14] = organism: Homo sapiens; experiment: Induction of apoptosis in multidrug resistant human A549RT-eto cells assessed as increase in PARP cleavage at 20 ug/ml incubated for 24 hrs in presence of beclin-1 siRNA by Western blot method; type: functional; summary of the method: as §4
Homo sapiens [15] = organism: Homo sapiens; experiment: Induction of cell death in multidrug resistant human A549RT-eto cells at 20 ug/ml incubated for 24 hrs in presence of beclin-1 siRNA by light microscopy; type: functional; summary of the method: as §4
[16] = Induction of cell death in multidrug resistant human A549RT-eto cells assessed as cell survival at 20 ug/ml incubated for 24 hrs in presence of pan-caspase inhibitor Z-VAD by MTT assay (reference value: 30%); type: functional; details: read-out: Survival
Summary of the method: (§5)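 Etoposide-resistant A549RT-eto cells exposed for 24 h to XanX 20 µg/ml, pan-caspase inhibitor Z-VAD 20 µM, or both combined. Morphology inspected by light microscope. Viability read by MTT assay as percentage relative to control. Values are the mean of at least three experiments.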

[17] = Induction of cell death in multidrug resistant human A549RT-eto cells assessed as cell survival at 20 ug/ml incubated for 24 hrs in presence of pan-caspase inhibitor Z-VAD by light microscopy (reference value: 30%); type: functional; details: read-out: Survival; summary of the method: as §5
[18] = Induction of cell death in multidrug resistant human A549RT-eto cells assessed as cell survival at 20 ug/ml incubated for 24 hrs in absence of pan-caspase inhibitor Z-VAD by MTT assay; type: functional; details: read-out: Survival; summary of the method: as §5
[19] = Induction of cell death in multidrug resistant human A549RT-eto cells assessed as cell survival at 20 ug/ml incubated for 24 hrs in absence of pan-caspase inhibitor Z-VAD by light microscopy; type: functional; details: read-out: Survival; summary of the method: as §5
Homo sapiens [20] = organism: Homo sapiens; experiment: Induction of apoptosis in multidrug resistant human A549RT-eto cells assessed as increase in PARP cleavage at 20 ug/ml incubated for 24 hrs in presence of pan-caspase inhibitor Z-VAD by Western blot method; type: functional
Summary of the method: (§6)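 A549RT-eto cells given 20 µg/ml alone, Z-VAD (20 µM) alone, or both for 24 h; MTT viability, mean of at least three experiments; lysates on 12% SDS-PAGE immunoblotted for cleaved PARP, beclin-1, LC3B and Atg5.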

Homo sapiens [21] = organism: Homo sapiens; experiment: Induction of autophagy in multidrug resistant human A549RT-eto cells assessed as increase in LC3-I to LC3-II conversion at 20 ug/ml incubated for 24 hrs in presence of pan-caspase inhibitor Z-VAD by immunoblot; type: functional; summary of the method: as §6
Homo sapiens [22] = organism: Homo sapiens; experiment: Induction of autophagy in multidrug resistant human A549RT-eto cells assessed as increase in beclin-1 protein level at 20 ug/ml incubated for 24 hrs in presence of pan-caspase inhibitor Z-VAD by immunoblot; type: functional; summary of the method: as §6
Homo sapiens [23] = organism: Homo sapiens; experiment: Reduction in HDAC4 protein expression in multidrug resistant human A549RT-eto cells at 20 ug/ml incubated for 24 hrs by immunoblot; type: functional
Summary of the method: (§7)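 A549 and A549RT-eto cells treated with 20 µg/ml for 24 h; lysates resolved on 8% SDS-PAGE; immunoblot for HDAC4, P-gp and PARP cleavage.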

Homo sapiens [24] = organism: Homo sapiens; experiment: Reduction in P-gp protein expression in multidrug resistant human A549RT-eto cells at 20 ug/ml incubated for 24 hrs by immunoblot; type: functional; summary of the method: as §7
[25] = Induction of cell death in multidrug resistant human A549RT-eto cells at 20 ug/ml incubated for 24 hrs by MTT assay; type: functional
[26] = Induction of cell death in multidrug resistant human A549RT-eto cells at 20 ug/ml incubated for 24 hrs in presence of HDAC4 siRNA by MTT assay; type: functional
Summary of the method: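 A549RT-eto cells transfected with control or HDAC4 siRNA (100 nM), then exposed to XanX 20 µg/ml for 24 h. Morphology checked by light microscope. Viability by MTT assay as percentage relative viability, mean of three experiments.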

Homo sapiens [27] = organism: Homo sapiens; experiment: Induction of apoptosis in multidrug resistant human A549RT-eto cells assessed as increase in PARP cleavage at 20 ug/ml incubated for 24 hrs in presence of HDAC4 siRNA by Western blot method; type: functional
Homo sapiens [28] = organism: Homo sapiens; experiment: Induction of autophagy in multidrug resistant human A549RT-eto cells assessed as increase in LC3-I to LC3-II conversion at 20 ug/ml incubated for 24 hrs in presence of HDAC4 siRNA by immunoblot; type: functional
Summary of the method: (§8)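 A549RT-eto cells transfected with control or HDAC4 siRNA (100 nM), then 20 µg/ml for 24 h; MTT viability, mean of three experiments; lysates on 12% SDS-PAGE immunoblotted for HDAC4, beclin-1 and LC3-I cleavage.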

Homo sapiens [29] = organism: Homo sapiens; experiment: Induction of autophagy in multidrug resistant human A549RT-eto cells assessed as increase in beclin-1 protein level at 20 ug/ml incubated for 24 hrs in presence of HDAC4 siRNA by immunoblot; type: functional; summary of the method: as §8
Homo sapiens [30] = organism: Homo sapiens; experiment: Induction of cell death in multidrug resistant human A549RT-eto cells incubated for 72 hrs by light microscopy; type: functional
Summary of the method: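 A549RT-eto cells given 0, 1.56, 3.13, 6.25, 12.5 or 25 µg/ml for 72 h; morphology and viability judged under light microscope.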

Homo sapiens [31] = organism: Homo sapiens; experiment: Induction of autophagy in multidrug resistant human A549RT-eto cells assessed as increase in vacuoles formation at 7.5 to 20 ug/ml by light microscopy
Homo sapiens [32] = organism: Homo sapiens; experiment: Induction of autophagy in multidrug resistant human A549RT-eto cells assessed as reduction in mTOR phosphorylation at 7.5 to 20 ug/ml incubated for 12 hrs by immunoblot
Homo sapiens [33] = organism: Homo sapiens; experiment: Induction of autophagy in multidrug resistant human A549RT-eto cells assessed as increase in beclin-1 protein level at 7.5 to 20 ug/ml incubated for 12 hrs by immunoblot
Homo sapiens [34] = organism: Homo sapiens; experiment: Induction of autophagy in multidrug resistant human A549RT-eto cells assessed as increase in LC3-I to LC3-II conversion at 7.5 to 20 ug/ml incubated for 12 hrs by immunoblot

Structure (SMILES): CC(C)=CCc1c2c(c3oc4c(O)c(O)ccc4c(=O)c3c1O)C(C)(C)C(C)O2 (stereo not given)
- Activity (Homo sapiens [1]): Dose-dependent effect
- IC50 [2]: 4.65 µg/mL (≈ 11.7 µM)
- IC50 (A549): 2.56 µg/mL (≈ 6.46 µM)
- Activity (Homo sapiens [3]): inactive
- Activity (Homo sapiens [4]): inactive
- Activity (Homo sapiens [5]): Active
- Activity (Homo sapiens [6]): Active
- Activity (Homo sapiens [7]): Active
- Activity (Homo sapiens [8]): Active
- Activity (Homo sapiens [9]): Active
- Activity (Homo sapiens [10]): Active
- Activity (Homo sapiens [11]): Active
- Activity (Homo sapiens [12]): inactive
- Activity (Homo sapiens [13]): inactive
- Activity (Homo sapiens [14]): Active
- Activity (Homo sapiens [15]): inactive
- viability at 20 µg/mL [16]: 85%
- viability at 20 µg/mL [17]: 85%
- viability at 20 µg/mL [18]: 30%
- viability at 20 µg/mL [19]: 30%
- Activity (Homo sapiens [20]): inactive
- Activity (Homo sapiens [21]): Active
- Activity (Homo sapiens [22]): Active
- Activity (Homo sapiens [23]): Active
- Activity (Homo sapiens [24]): Active
- Activity [25]: 60%
- Activity [26]: 80%
- Activity (Homo sapiens [27]): Active
- Activity (Homo sapiens [28]): Active
- Activity (Homo sapiens [29]): Active
- Activity (Homo sapiens [30]): Dose-dependent effect
- Activity (Homo sapiens [31]): Active
- Activity (Homo sapiens [32]): Active
- Activity (Homo sapiens [33]): Active
- Activity (Homo sapiens [34]): Active
